In ChEMBL document CHEMBL1124748, “Preparation of triazolo[1,5-c]pyrimidines as potential antiasthma agents” (J Med Chem, 1990) one finds IC50 and ED50 data, which are given here for 63 compounds.

pIC50: −log10 of the molar value.

The term ED50 denotes the midpoint of the dose-response relation. Usually pIC50 stands for the negative decadic logarithm of the IC50, by convention in mol/L.

System in one assay: not listed separately
Description: Antiasthmatic activity against the immunoglobulin E (IgE) antigen using the human basophil asthma model; I = Inactive at 48 uM. The format is functional.
For `C[n+]1cccc(-c2nccc3nc(N)nn23)c1.[I-]`, the IC50 entry is on record as “Not Active”.

Regarding `Nc1nc2ccnc(-c3ccc(C(F)(F)F)cc3)n2n1`, the IC50 result is “Not Active”. Turning to `Nc1nc2ccnc(-c3cccc(F)c3)n2n1`, the IC50 result was “Not Active”. For the compound `CN(C)/C=N/c1nc2ccnc(-c3cccc(C(F)(F)F)c3)n2n1`, the IC50 result was “Not Active”. In the case of `FC(F)(F)c1cccc(-c2nccc3ncnn23)c1`, the IC50 entry is “Not Active”. As for `Nc1nc2ccnc(-c3cccc(C(=O)O)c3)n2n1`, the IC50 result is given as “Not Active”. As to `Cc1cnc(-c2ccc(C(F)(F)F)cc2)n2nc(N)nc12`, the IC50 result is reported as “Not Active”. Still for that read-out and setting: the same measure for `CC(=O)Nc1nc2c(C)cnc(-c3cccc(N)c3)n2n1`: “Not Active”; for `FC(F)(F)c1cccc(-c2nccc3nc(NCC4CO4)nn23)c1` (stereo unspecified): “Not Active”. Still for that read-out and setting: the same measure for `CC(=O)Nc1nc2ccnc(-c3cccc([N+](=O)[O-])c3)n2n1`: “Not Active”; for `Cc1cnc(-c2cccc([N+](=O)[O-])c2)n2nc(Cl)nc12`: “Not Active”; for `Nc1nc2ccnc(-c3cccs3)n2n1`: “Not Active”. On the same count and under the same terms, with `Nc1nc2ccnc(-c3ccccc3F)n2n1` the entry was “Not Active”; with `Cc1cccnc1-c1nccc2nc(N)nn12`, “Not Active”; with `Nc1nc2ccnc(-c3cccc(CO)c3)n2n1`, “Not Active”.

For `CCCc1c(C)nc(-c2cccc(C(F)(F)F)c2)n2nc(N)nc12`, the IC50 result is recorded as “Not Active”.

Take `CN(C)c1nc2ccnc(-c3cccc(C(F)(F)F)c3)n2n1`: the IC50 entry is listed as “Not Active”.

In the case of `Nc1nc2cc(C(F)(F)F)nc(-c3cccc(C(F)(F)F)c3)n2n1`, the IC50 result is recorded as “Not Active”. Turning to `CCOC(=O)CNc1nc2ccnc(-c3cccc(C(F)(F)F)c3)n2n1`, the IC50 entry was “Not Active”.

For `CNc1cccc(-c2ncc(C)c3nc(NC)nn23)c1`, the IC50 entry is recorded as “Not Active”. Same read-out and setting: with `Cc1cc2nc(N)nn2c(-c2ccc(C(F)(F)F)cc2)n1` the entry was “Not Active”; with `Nc1nc2ccnc(-c3ccccc3)n2n1`, “Not Active”; with `Cc1cnc(-c2ccccc2)n2nc(N)nc12`, “Not Active”. `Nc1nc2ccnc(-c3cc(Cl)cc(Cl)c3)n2n1`: the IC50 entry is “Not Active”. Take `Cc1cnc(-c2cccc([N+](=O)[O-])c2)n2nc(N3CCOCC3)nc12`: the IC50 result was “Not Active”. As for `CCCc1cc2nc(N)nn2c(-c2cccc(C(F)(F)F)c2)n1`, the IC50 result was “Not Active”.

For the compound `Nc1nc2ccnc(Cc3cccc(C(F)(F)F)c3)n2n1`, the IC50 result is “Not Active”. The same measure, in the same setting: the same measure for `Cc1cc2nc(N)nn2c(-c2cccc(C(F)(F)F)c2)n1`: “Not Active”. On to `CCOC(=O)CN(C(C)=O)c1nc2ccnc(-c3cccc(C(F)(F)F)c3)n2n1`, for which the IC50 result was “Not Active”. Turning to `Nc1nc2ccnc(-c3ccc[n+]([O-])c3)n2n1`, the IC50 result was “Not Active”.

With `Cc1ccc(S(=O)(=O)Nc2cccc(-c3ncc(C)c4nc(N)nn34)c2)cc1`, the IC50 result is listed as “Not Active”. The same measure, in the same setting: the same measure for `CC(=O)N(C)c1nc2ccnc(-c3cccc(C(F)(F)F)c3)n2n1`: “Not Active”; for `Cc1cnc(-c2cccc(N)c2)n2nc(N)nc12`: “Not Active”; for `Nc1nc2ccnc(-c3ccccn3)n2n1`: “Not Active”.

For another assay, the system named is Mus musculus. The assay is described as follows: Effective dose (ip) evaluated by Passive cutaneous anaphylaxis test (PCA) by injecting IgE serum intradermally in mice.
Take `Nc1nc2ccnc(-c3cccc(C(F)(F)F)c3)n2n1`: the ED50 was 166 mg/kg. As for `Nc1nc2ccnc(-c3cccc(Br)c3)n2n1`, the ED50 amounted to 142 mg/kg. Take `Nc1nc2ccnc(-c3ccccc3F)n2n1`: it took a dose of 218 mg/kg to reach the 50% effect level (ED50). This ED50 is about 1.5-fold higher than that of the compound before. As for `Nc1nc2ccnc(-c3cccc(OC(F)F)c3)n2n1`, the ED50 is 138 mg/kg. As for `Nc1nc2ccnc(-c3ccc(F)cc3)n2n1`, the 50% effective dose (ED50) came to 178 mg/kg. Compound `Nc1nc2ccnc(Cc3cccc(C(F)(F)F)c3)n2n1` gave a median effective dose (ED50) of 178 mg/kg.

`Nc1nc2ccnc(-c3ccncc3)n2n1` gave an ED50 of 14 mg/kg. Against the preceding compound, the ED50 is about 13-fold lower. Compound `Cn1c(=O)c2nc[nH]c2n(C)c1=O.O` [THEOPHYLLINE] had an ED50 of 140 mg/kg.

System in another assay: not listed separately
The assay is described as follows: Antiasthmatic activity against the immunoglobulin E (IgE) antigen using the human basophil asthma model. Format: functional. The essentials: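 Leukocytes washed and resuspended in pH 7.4 buffer (25 mM PIPES, 110 mM NaCl, 5 mM KCl, 0.6 mM CaCl2, 1.0 mM MgCl2, 0.03% HSA). Cells preincubated with drug 10 min at 37 °C, then incubated 1 h at 37 °C with shaking. Histamine in HClO4-treated supernatants measured fluorometrically against lysed-cell totals. Triplicates, controls sextuplicate. IC50 from linear regression of percent release.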
`Nc1nc2ccnc(-c3cccc(C(F)(F)F)c3)n2n1` gave a pIC50 of 5.66. As to `CC(=O)Nc1nc2c(C)cnc(-c3cccc([N+](=O)[O-])c3)n2n1`, the pIC50 was 4.96. `Cc1ccc(S(=O)(=O)Nc2cccc(-c3nccc4nc(N)nn34)c2)cc1`: the pIC50 was 5.82.

For `Nc1nc2ccnc(-c3cccc(Br)c3)n2n1`, the pIC50 is 5.43. Compared with the last compound, the pIC50 is 0.39 log units lower. Consider `CC(=O)Nc1nc2c(C)cnc(-c3cccc(NS(=O)(=O)c4ccc(C)cc4)c3)n2n1`, for which the pIC50 was 4.29. In turn, `Cc1cnc(-c2cccc(C(F)(F)F)c2)n2nc(N)nc12` showed a pIC50 of 5.25. On the same count and under the same terms, the same measure for `Nc1nc2ccnc(-c3cc(C(F)(F)F)cc(C(F)(F)F)c3)n2n1`: 6.15. `Nc1nc2ccnc(-c3cc[n+]([O-])cc3)n2n1` had a pIC50 of 5.25. Still for that read-out and setting: with `Cc1cnccc1-c1nccc2nc(N)nn12` the figure was 5.60; with `Cc1cnc(-c2cccc([N+](=O)[O-])c2)n2nc(N)nc12`, 5.06; with `Nc1nc2ccnc(-c3cccc(C(Cl)Cl)c3)n2n1`, 6.00. Consider `CC(=O)Nc1nc2ccnc(-c3cccc(NS(=O)(=O)c4ccc(C)cc4)c3)n2n1`, for which the pIC50 was 5.80. Same read-out and setting: with `Nc1nc2ccnc(-c3cccc([N+](=O)[O-])c3)n2n1` the figure was 5.42; with `CCOC(=O)c1cccc(-c2nccc3nc(N)nn23)c1`, 4.94. With `Nc1nc2ccnc(-c3cccnc3)n2n1`, the pIC50 was 4.85.

`CNc1nc2ccnc(-c3cccc(C(F)(F)F)c3)n2n1`: the pIC50 is 4.99. This pIC50 and that of the compound before are within 0.2 log units of each other. Take `Nc1nc2ccnc(-c3cccc(OC(F)F)c3)n2n1`: the negative logarithm of the IC50 (pIC50) was 5.47. On to `OC(CCl)CNc1nc2ccnc(-c3cccc(C(F)(F)F)c3)n2n1` (stereo unspecified), for which the pIC50 was 5.03.

In the case of `CC(=O)Nc1nc2ccnc(-c3cccc(C(F)(F)F)c3)n2n1`, the pIC50 was 4.70. Same read-out and setting: with `Nc1nc2ccnc(-c3cccc(Cl)c3)n2n1` the figure was 5.37; with `CCOC(=O)c1ccc(-c2nccc3nc(N)nn23)cc1`, 4.78. `Nc1nc2ccnc(-c3ccc(F)cc3)n2n1` gave a pIC50 of 4.50. This pIC50 lies 0.28 log units lower than the previous one.

For `Nc1nc2ccnc(-c3ccncc3)n2n1`, the pIC50 was 4.74. `Nc1nc2ccnc(-c3cccc(C=O)c3)n2n1` gave a pIC50 of 6.15. In the case of `C#Cc1cccc(-c2nccc3nc(N)nn23)c1`, the pIC50 is 4.90. This pIC50 is 1.25 log units lower than that of the compound before. The compound `CN(C)C(=O)c1cccc(-c2nccc3nc(N)nn23)c1` showed a pIC50 of 5.46. `Cc1cccc(-c2nccc3nc(N)nn23)c1` showed a pIC50 of 5.26. Against the preceding compound, the pIC50 is 0.20 log units lower.

Compound `O=C(O)c1cc(=O)c2c(OCC(O)COc3cccc4oc(C(=O)O)cc(=O)c34)cccc2o1` [CROMOLYN SODIUM] showed a pIC50 of 3.00. In turn, `Cn1c(=O)c2nc[nH]c2n(C)c1=O.O` [THEOPHYLLINE] gave a negative logarithm of the IC50 (pIC50) of 3.51.
